MEKK2wt PB1 HTS: raises or lowers MEK5 binding to wildtype human MEKK2 PB1 domain. Q9Y2U5. bead flow cytometry, Alexa488-MEK5 binding to MEKK2 WT; actives lie on both sides. binding response (% of control), % at 10 µM. 290,000 compounds, 1.1% hits; in the data active = binding response below about 67% or above about 130%
UBC13 polyUb: human UBC13 polyubiquitination inhibition; AID 485273; 330,000 compounds, 0.47% hits; P61088; inhibition, % at 20 µM; UBC13 polyubiquitin chain formation, TR-FRET; in the data active = inhibition above about 45%, passing the limit was not always enough
MEKK2mut PB1 HTS: signal of MEK5 binding to mutant human MEKK2 PB1 domain | bead flow cytometry, Alexa488-MEK5 binding to MEKK2 mutant | percent response, % at 10 µM | 290,000 compounds, 0.35% hits; in the data active = percent response above about 24%, passing the limit was not always enough
MEKK3 PB1 HTS: raises or lowers MEK5 binding to the human MEKK3 PB1 domain. Q99759. AID 1529. bead-based flow cytometry, Alexa488-MEK5 binding to MEKK3; actives lie on both sides; 0 = blocked by unlabeled MEK5, 100 = vehicle. 290,000 compounds, 1.4% hits. binding response (% of control), % at 10 µM;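 active = binding response more than 3 SD above or below the average of its plate-row segment, actives on both sides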;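 also: Alexa488 bead fluorescence after subtracting the streptavidin-only scavenger bead signal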
Apaf1 inhib: blocks human Apaf-1 apoptosome activity; reconstituted apoptosome caspase-3 activity, DEVD-Rh110 fluorescence; inhibition, % at 20 µM; 330,000 compounds, 0.71% hits; AID 489030; active = inhibition of at least 40% at 20 µM;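 also: plate controls were DMSO wells for no effect and DEVD-CHO caspase inhibitor wells for full effect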
Target sequence (O14727 whole entry, looked up): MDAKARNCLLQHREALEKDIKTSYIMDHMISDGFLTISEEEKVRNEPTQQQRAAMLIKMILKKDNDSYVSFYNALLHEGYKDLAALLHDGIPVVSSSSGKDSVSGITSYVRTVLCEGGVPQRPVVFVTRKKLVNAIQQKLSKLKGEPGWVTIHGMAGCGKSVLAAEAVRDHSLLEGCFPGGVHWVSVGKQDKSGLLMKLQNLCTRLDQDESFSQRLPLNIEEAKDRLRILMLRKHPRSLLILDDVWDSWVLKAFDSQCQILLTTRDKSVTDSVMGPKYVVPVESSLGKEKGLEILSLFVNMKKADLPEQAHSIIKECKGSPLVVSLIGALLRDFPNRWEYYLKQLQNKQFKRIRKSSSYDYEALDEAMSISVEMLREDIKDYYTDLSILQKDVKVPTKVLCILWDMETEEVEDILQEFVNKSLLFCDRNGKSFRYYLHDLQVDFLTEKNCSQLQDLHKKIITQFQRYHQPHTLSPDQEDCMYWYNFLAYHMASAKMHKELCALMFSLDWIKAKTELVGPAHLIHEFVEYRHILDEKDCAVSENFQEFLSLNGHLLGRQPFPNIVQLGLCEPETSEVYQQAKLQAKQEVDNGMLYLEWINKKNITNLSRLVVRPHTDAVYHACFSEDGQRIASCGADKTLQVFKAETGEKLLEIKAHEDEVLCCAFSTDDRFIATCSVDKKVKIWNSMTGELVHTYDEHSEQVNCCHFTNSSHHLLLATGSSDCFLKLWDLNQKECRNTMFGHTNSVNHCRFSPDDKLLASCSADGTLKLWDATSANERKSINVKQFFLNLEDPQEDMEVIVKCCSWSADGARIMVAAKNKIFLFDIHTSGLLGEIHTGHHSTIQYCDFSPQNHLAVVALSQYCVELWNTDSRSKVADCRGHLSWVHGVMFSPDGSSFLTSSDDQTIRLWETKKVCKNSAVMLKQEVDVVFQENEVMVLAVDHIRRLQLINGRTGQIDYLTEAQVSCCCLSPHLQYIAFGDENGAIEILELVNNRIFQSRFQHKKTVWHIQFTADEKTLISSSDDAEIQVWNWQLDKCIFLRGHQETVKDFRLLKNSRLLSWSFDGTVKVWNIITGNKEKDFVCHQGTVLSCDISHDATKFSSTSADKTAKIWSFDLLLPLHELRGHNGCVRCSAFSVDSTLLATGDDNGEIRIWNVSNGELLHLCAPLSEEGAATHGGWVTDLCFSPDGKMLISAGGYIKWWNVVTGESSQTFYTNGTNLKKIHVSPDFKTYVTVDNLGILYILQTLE
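System – cell-free apoptosome with Apaf-1, procaspase-3 and caspase-9 · Buffer or medium – pH 7.5 Hepes buffer with CHAPS, BSA, DTT · Also added – cytochrome c with DEVD-Rh110 · Times – 30 min compound preincubation, 50 min activation, room temperature · Technique – Rh110 fluorescence intensity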
Pemphigus Ab inh: human desmoglein-3 autoantibody binding inhibition. DSG3-coupled beads, scFv-anti-DSG3-GFP binding, flow cytometry; active compounds read low. binding (percent of control), % at 10 µM. 310,000 compounds, 0.48% hits. AID 588358;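 active = binding more than 3 SD below its plate's average and above zero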;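 also: hits lower antibody fragment binding to DSG3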
MEKK2wt confirm: raises or lowers MEK5 binding to wildtype human MEKK2, retest. shares compounds with MEKK3 PB1 HTS. bead flow cytometry, Alexa488-MEK5 binding to MEKK2 WT; actives lie on both sides. binding response (% of control), % at 10 µM. 5,900 compounds, 2.4% hits. AID 1892; in the data active = binding response below about 16% or above about 210%; inactive = in between
MEKK2mut confirm: signal of MEK5 binding to mutant human MEKK2, retest | shares compounds with MEKK3 PB1 HTS | bead flow cytometry, Alexa488-MEK5 binding to MEKK2 mutant | percent response, % at 10 µM | 5,900 compounds, 2% hits | AID 1893; in the data active = percent response mostly above about 71%, no sharp cut-off; inactive = mostly below about 38%;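 also: higher means compound restores mutant binding toward wildtype level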
MEKK3 confirm: MEKK3-MEK5 PB1 inhibition, single concentration confirmation. shares compounds with MEKK3 PB1 HTS. bead flow cytometry, Alexa488-MEK5 binding to MEKK3; active compounds read low. binding response (% of control), % at 10 µM. 5,900 compounds, 1.8% hits. AID 1894;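 active = binding response below 72% of control, or above a set upper limit, though filed actives all read lower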;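 also: 100% = DMSO only wells and 0% = binding blocked by excess unlabeled MEK5; lower values mean stronger disruption of MEK5 binding to MEKK3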
An asterisk follows results filed as active; / = not tested or not shown; [ ] = another dose, or the depositor's remark. Shown are actives, neighbours in structure and some others; about 3.2% of the full set was active somewhere.

SMILES | MEKK2wt PB1 HTS | UBC13 polyUb | MEKK2mut PB1 HTS | MEKK3 PB1 HTS | Apaf1 inhib | Pemphigus Ab inh | MEKK2wt confirm | MEKK2mut confirm | MEKK3 confirm
CC(C)(C)OC(=O)[C@H](Cc1ccccc1)NC(=O)c1[nH]cnc1C(=O)N[C@@H](Cc1ccccc1)C(=O)OCc1ccccc1 | 102 | -60 | -8 | 103 | 18 | 107 | / | / | /
Cc1ccc(-n2ncc(C(=O)Nc3cc(Cl)cc(Cl)c3)c2C2CCNCC2)cc1C | 216* | / | 58* | 106 | / | 89 | 143 | -7 | 94
N=c1sccn1CC(=O)Nc1ccccc1Sc1ccccc1 | 178* | 11 | 45 | 156* | 6 | 102 | 106 | 0 | 99
CCCOc1ccc(/C=C/c2c([N+](=O)[O-])c(=O)n(C)c(=O)n2C)cc1 | 121 | 2 | 14 | 113 | 11 | 124 | / | / | /
CCS(=O)(=O)c1ccc(N=Nc2ccc(O)c3ncccc23)c(OC)c1 | 108 | -53 | 0 | 131* | 17 | 99 | 99 | 1 | 99
CCN1CCN(c2cc(N3CCc4ccccc4C3)c(F)cc2[N+](=O)[O-])CC1 | 151* | 15 | 39 | 100 | 19 | 103 | 153 | 22 | 110
COc1ccccc1NCC(=O)N/N=C/C=C/c1ccccc1 | 96 | -10 | 3 | 70*[inhibitor] | -5 | 97 | 99 | -3 | 99
O=C1c2ccccc2C(=O)c2c1ccc1c(=O)n(C3CCCCC3)[nH]c21 | 128 | -131 | 24 | 119 | 2 | 98 | / | / | /
COc1ccc2nc(SC(C)C(=O)NCC(=O)Nc3ccc(F)c(F)c3F)[nH]c2c1 (stereo not drawn) | / | 4 | / | / | 3 | 100 | / | / | /
CSc1ncc(Cl)c(C(=O)Nc2cccc3ccccc23)n1 | 102 | -8 | 0 | 128* | -4 | 85 | 101 | -2 | 99
CCN1CCCC1CNC(=O)c1ccc2c(c1)N(Cc1ccccc1F)C(=O)c1ccccc1S2(=O)=O (stereo not drawn) | 118 | 6 | 4 | 99 | 7 | / | / | / | /
CCN(CC)CCCN(C(=O)c1cccs1)c1nc(-c2ccc(OC)cc2)cs1 | 143* | 14 | 2 | 97 | 25 | / | 116 | 13 | 104
CC(C(=O)Nc1ccc(N2CCOCC2)cc1)N1C(=O)NC(C)(C)C1=O (stereo not drawn) | / | 0 | / | / | -13 | 96 | / | / | /
CCOC(=O)C1=CN(Cc2cccc(F)c2)S(=O)(=O)N(CC)C1c1ccc(Br)cc1F (stereo not drawn) | / | / | / | / | 24 | 108 | / | / | /
O=C(CCN1C(=O)/C(=C/c2ccccc2)SC1=S)NNC(=O)c1cccnc1 | 93 | -6 | 30 | 105 | 3 | / | / | / | /
COc1ccc(NC(=O)CC2C(=O)N(Cc3ccccc3)C(=S)N2CCN2CCOCC2)cc1 (stereo not drawn) | 98 | -1 | 0 | 94 | 2 | 113 | / | / | /
Cc1noc(C)c1NC(=O)N(C)C[C@H]1Oc2ccc(NS(=O)(=O)c3cccs3)cc2C(=O)N([C@H](C)CO)C[C@@H]1C | / | -4 | / | / | 8 | / | / | / | /
COc1ccc(CC(=O)N2CCN=C2SCc2ccc([N+](=O)[O-])cc2)cc1 | 118 | 6 | 3 | 130* | -7 | 101 | 95 | -4 | 99
O=C(NCC(=O)N(c1cccc(F)c1)C(C(=O)NC1CCCC1)c1cccnc1)c1cccs1 (stereo not drawn) | 115 | 14 | 1 | 129* | 0 | 99 | 101 | -4 | 100
CC(=O)C1(O)C(C)CC2C3CC(F)C4(O)CC(O)CCC4(C)C3CCC21C (stereo not drawn) | / | / | / | / | / | 90 | / | / | /
O=C(NCc1nc(-c2ccc(C(F)(F)F)cc2)no1)Nc1ccc(F)cc1F | 117 | 2 | 29 | 131* | -17 | 107 | 95 | -9 | 99
COc1ccc(Cl)cc1NC(=O)c1c(-c2ccccc2)noc1C | 108 | 16 | 7 | 105 | 6 | 91 | / | / | /
CC(Oc1ccc(C#N)cc1)C(=O)NC1CCCC1 (stereo not drawn) | / | -8 | / | / | 7 | 100 | / | / | /
Cc1ccc2c(c1)nnn2C1CCN(CC(=O)Nc2ccccc2N2CCOCC2)CC1 | 100 | 15 | 1 | 96 | 8 | 108 | / | / | /
Cn1c(=O)cc(SCC(=O)NCc2ccc(F)cc2)c2ccccc21 | 96 | 14 | 3 | 98 | -5 | 106 | / | / | /
SMILES | MEKK2wt PB1 HTS | UBC13 polyUb | MEKK2mut PB1 HTS | MEKK3 PB1 HTS | Apaf1 inhib | Pemphigus Ab inh | MEKK2wt confirm | MEKK2mut confirm | MEKK3 confirm
Cc1ccc(-c2nc3ccccc3n3nnnc23)cc1 | 86 | / | -6 | 82*[inhibitor] | / | 102 | 98 | -10 | 101
COc1ccc(C(CNC(=O)c2oc3ccc(Br)cc3c2C)N2CCCCC2)cc1 (stereo not drawn) | 153* | 15 | -4 | 109 | 17 | 100 | 156 | 39 | 112
CNC[C@H]1Oc2ccc(NC(=O)Nc3ccc4c(c3)OCO4)cc2C(=O)N([C@H](C)CO)C[C@@H]1C | / | 21 | / | / | 12 | 107 | / | / | /
COc1ccccc1C(=O)NCCC(=O)NC1CCC(C)CC1 (stereo not drawn) | / | 2 | / | / | 2 | 81 | / | / | /
Cc1c(C(=O)Nc2ccc(-c3nnc4n3CCCCC4)cc2)oc2ccc(Br)cc12 | 1.0*[inhibitor] | 28 | 4 | 96 | 26 | 78 | 133 | 13 | 98
CN(C)S(=O)(=O)c1cccc(NC(=O)c2ccc(-n3cncn3)c([N+](=O)[O-])c2)c1 | / | -3 | / | / | -1 | 111 | / | / | /
CC(C)CN(C(=O)COC(=O)C12CC3CC(CC(O)(C3)C1)C2)C1CCS(=O)(=O)C1 (stereo not drawn) | 0.0*[inhibitor] | 1 | -17 | 0.0*[inhibitor] | 6 | / | 101 | -6 | 100
COC(=O)CCCC1=CC2=C(c3ccccc3)C(=O)C(C)(OC(=O)C3CCCC3)C(=O)C2=CN1c1ccccc1 (stereo not drawn) | 154* | -40 | 1 | 128* | 17 | 97 | 87 | -5 | 94
CC(Cn1cncn1)C(=O)N1CCN(S(=O)(=O)c2ccc(Cl)cc2)CC1 (stereo not drawn) | 93 | 6 | -5 | 99 | 1 | 109 | / | / | /
N#CCCN1CCN(C(=O)c2c(N)no[n+]2[O-])CC1 | 112 | 3 | 0 | 128* | 2 | 101 | 99 | -5 | 102
COc1cc(N)c(Cl)cc1C(=O)OCC(=O)NCC1CCCCC1 | / | 4 | / | / | 4 | 119 | / | / | /
N#C/C(=C\C=C\c1ccccc1)c1nc(-c2ccc3c(c2)OCO3)cs1 | 99 | 9 | 3 | 98 | 7 | 99 | / | / | /
O=c1cc(CCl)nc(Cc2c(Cl)cccc2Cl)[nH]1 | / | -3 | / | / | -14 | 101 | / | / | /
CCN(CC)CCNC(=O)COc1ccc(OC)cc1 | 94 | 8 | -8 | 94 | -6 | 122 | / | / | /

Screens from PubChem.
